Assay results taken from publication PMC4422293 (Drug Design, Development and Therapy, 2015).
Like-named read-outs stand apart in the source and are kept apart here.

Key:
[1] = system: Staphylococcus aureus 1094 (MRSA); assay: MIC by broth dilution; type: cell-based
E. faecium F118 (VRE) = assay: MIC by broth dilution; type: cell-based; conditions: Enterococcus faecium
[2] = system: S. aureus HFH-30123 (MRSA); assay: MIC by broth dilution; type: cell-based; conditions: Staphylococcus aureus
[3] = system: Enterobacter aerogenes ATCC 13048; assay: MIC by broth dilution; type: cell-based; conditions: Klebsiella aerogenes, ATCC13048
[4] = system: Pseudomonas aeruginosa X13273; assay: MIC by broth dilution; type: cell-based
S. aureus = assay: Antibacterial activity / killing of S. aureus; type: cell-based; conditions: Staphylococcus aureus
[5] = system: K. pneumoniae NR-15411 (KPC); assay: MIC by broth dilution; type: cell-based; conditions: Klebsiella pneumoniae
[6] = Cytotoxicity against mammalian cells; type: cell-based; conditions: human, HeLa cells (ATCC CCL-2.2)
How it was run: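 HeLa cells (ATCC CCL-2.2) were exposed to the test compound for 72 h. CC50 is the concentration giving a half-maximal decrease in viability, averaged over two replicate assays.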

P. aeruginosa ATCC 27853 = assay: MIC by broth dilution; type: cell-based; conditions: Pseudomonas aeruginosa, ATCC27853
[7] = system: Acinetobacter baumannii ATCC 19606; assay: MIC by broth dilution; type: cell-based; conditions: ATCC19606, Table 4, mean of three replicates
[8] = system: Enterobacter cloacae ATCC 13047; assay: MIC by broth dilution; type: cell-based; conditions: ATCC13047
[9] = Surface plasmon resonance binding to immobilized 3-Lipid II
How it was run: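 SPR was run at 25°C on a Biacore T100. About 50 RU of farnesyl (3-isoprene) Lipid II was amine-coupled to a CM5 chip. Running buffer was 10 mM HEPES, 150 mM NaCl, 0.05% P20, pH 7.4 (±3 mM EDTA) with 10% DMSO. Screening injections were at 10 μM, with control-cell subtraction and 30 s regeneration in 50 mM NaOH. Kd came from binding isotherms, averaged over three assays.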

[10] = system: Enterococcus faecium EF1509 (VRE); assay: MIC by broth dilution; type: cell-based
[11] = system: Klebsiella pneumoniae NR-15410 (KPC); assay: MIC by broth dilution; type: cell-based
[12] = system: Acinetobacter baumannii BAA-1605; assay: MIC by broth dilution; type: cell-based; conditions: BAA1605
[13] = system: DNA, cell wall, protein, and lipid synthesis in S. aureus NCTC 8325; assay: Macromolecular synthesis assays, all pathways; type: cell-based, Staphylococcus aureus
[14] = system: Staphylococcus aureus (VISA) ATCC 700699; assay: MIC by broth dilution; type: cell-based; conditions: Table S2; unit not given
[15] = system: Staphylococcus aureus (USA300) MRSA; assay: MIC by broth dilution; type: cell-based; conditions: Table S2; unit not given
S. aureus (VISA) NRS22 = assay: MIC by broth dilution; type: cell-based, Staphylococcus aureus; conditions: Table S2; unit not given
[16] = read-out: Lipid II binding (Kd), Table 4, averages of three replicate assays

Compound	MIC [1] [µg/mL]	MIC (E. faecium F118 (VRE)) [µg/mL]	MIC [2] [µg/mL]	MIC [3] [µg/mL]	MIC [4] [µg/mL]	MIC [5] [µg/mL]	CC50 at 72 h [6] [µg/mL]	MIC (P. aeruginosa ATCC 27853) [µg/mL]	MIC [7] [µg/mL]	MIC [8] [µg/mL]	Kd [9, 16] [µM]	MIC [10] [µg/mL]	MIC [11] [µg/mL]	MIC [12] [µg/mL]	also measured
CC(C)C[n+]1c(/C=C/C=C2/N(C)c3ccccc3C2(C)C)cc(-c2ccccc2)cc1-c1ccccc1.F[B-](F)(F)F [SF-5-331, 1-Isobutyl-2,4-diphenyl-6-((1E,3E)-3-(1,3,3-trimethylindolin-2-ylidene)prop-1-en-1-yl)pyridin-1-ium tetrafluoroborate]	1	2	1	32	8	32	0.26	32	8	32	0.34 ± 0.24	0.5	16	8	MIC (S. aureus): 1 µg/mL; inhibition of macromolecular synthesis pathways [13]: inhibited all pathways at low concentrations
CN1/C(=C/C=C/c2cc(-c3ccccc3)cc(-c3ccccc3)[n+]2CCO)C(C)(C)c2ccccc21.F[B-](F)(F)F [SF-5-332, 1-(2-Hydroxyethyl)-2,4-diphenyl-6-((1E,3E)-3-(1,3,3-trimethylindolin-2-ylidene)prop-1-en-1-yl)pyridin-1-ium tetrafluoroborate]	1	8	1	≥ 32	≥ 32	≥ 32	0.8	≥ 32	20.2	≥ 32	4.4 ± 3.02	1	≥ 32	20.2	–
CC(C)[n+]1c(/C=C/C=C2/N(C)c3ccccc3C2(C)C)cc(-c2ccccc2)cc1-c1ccccc1.F[B-](F)(F)F [SF-5-330, 1-Isopropyl-2,4-diphenyl-6-((1E,3E)-3-(1,3,3-trimethylindolin-2-ylidene)prop-1-en-1-yl)pyridin-1-ium tetrafluoroborate]	1	5	1	8	4	25.4	0.33	8	8	16	0.54 ± 0.16	0.5	10	8	MIC (S. aureus): 1 µg/mL; inhibition of macromolecular synthesis pathways [13]: inhibited all pathways at low concentrations
Cc1cc(-c2ccccc2)cc(-c2ccccc2)[n+]1C [Z56760026, 1,2-Dimethyl-4,6-diphenylpyridin-1-ium]	–	–	–	–	–	–	–	–	–	–	–	–	–	–	Kd ([9]; read-out: Lipid II binding Kd): 37 µM
CN[C@H](CC(C)C)C(=O)N[C@H]1C(=O)N[C@@H](CC(N)=O)C(=O)N[C@H]2C(=O)N[C@H]3C(=O)N[C@H](C(=O)N[C@H](C(=O)O)c4cc(O)cc(O)c4-c4cc3ccc4O)[C@H](O)c3ccc(c(Cl)c3)Oc3cc2cc(c3O[C@@H]2O[C@H](CO)[C@@H](O)[C@H](O)[C@H]2O[C@H]2C[C@](C)(N)[C@H](O)[C@H](C)O2)Oc2ccc(cc2Cl)[C@H]1O [Vancomycin]	–	–	–	–	–	–	–	–	–	–	–	–	–	–	Antibacterial activity (MIC) [14]: 8; Antibacterial activity (MIC) [15]: ≤ 0.5; Antibacterial activity (MIC) (S. aureus (VISA) NRS22): 8
CN1/C(=C/C=C/c2cc(-c3ccccc3)cc(-c3ccccc3)[n+]2C)C(C)(C)c2ccccc21.F[B-](F)(F)F [SF-5-219, 1-Methyl-2,4-diphenyl-6-((1E,3E)-3-(1,3,3-trimethylindolin-2-ylidene)prop-1-en-1-yl)pyridin-1-ium tetrafluoroborate]	1	5	1	32	≥ 32	32	0.25	≥ 32	8	≥ 32	7.4 ± 3.08	0.5	32	8	–
CN(C)CC[n+]1c(/C=C/C=C2/N(C)c3ccccc3C2(C)C)cc(-c2ccccc2)cc1-c1ccccc1.F[B-](F)(F)F [SF-5-334, 1-(2-(Dimethylamino)ethyl)-2,4-diphenyl-6-((1E,3E)-3-(1,3,3-trimethylindolin-2-ylidene)prop-1-en-1-yl) pyridin-1-ium tetrafluoroborate]	16	32	16	≥ 32	≥ 32	≥ 32	2.25	≥ 32	32	≥ 32	1.9 ± 0.86	8	≥ 32	32	–
CCOc1ccc(-c2cc(C=CC=C3N(C)c4ccccc4C3(C)C)o[c+](-c3ccc(OCC)cc3)c2)cc1 [BAS00127537, 2,4-Bis-(4-ethoxy-phenyl)-6-[3-(1,3,3-trimethyl-1,3-dihydro-indol-2-ylidene)-propenyl]-pyranylium]	–	–	–	–	–	–	–	–	–	–	–	–	–	–	reduction in Lipid II-binding affinity compared to BAS00127538 ([9]; from Table 1): ~ 15 fold
